# The list is not random: actives were taken first. Their share in the collection is about 1.1%.
# KLK5 inh: kallikrein 5 (human) inhibition | inhibition, % at 5 µM | recombinant hK5, fluorogenic AMC substrate cleavage | actives 0.59% (n = 210,000) | AID 873;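 active = inhibition of 40% or more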;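 also: 0% = enzyme controls without compound and 100% = no-enzyme blanks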
# Thrombin inh: inhibitors of human thrombin; actives 0.26% (n = 220,000); P00734; AID 1046; alpha-thrombin, Boc-VPR-AMC fluorogenic substrate cleavage; inhibition, % at 5 µM;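 active = inhibition at or above 40%; inactive = inhibition below 40%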;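 also: 0% = enzyme with no compound and 100% = wells without enzyme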
#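 System – human alpha-thrombin protein · Reagent – Boc-VPR-AMC substrate, 15 µM final · Compound – 5 µM single dose in 0.2% DMSO · Schedule – reaction at room temperature · Technique – AMC fluorescence at 355 nm excitation and 460 nm emission · Read-out basis – % inhibition relative to enzyme controls and enzyme-free blanks · Control set – no-compound enzyme wells and no-enzyme blanks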
# Furin inh: human furin inhibition. P09958. purified furin, fluorogenic substrate cleavage. inhibition, % at 20 µM or 30 µM. actives 0.061% (n = 220,000). AID 463115; in the data active = inhibition above about 25%
# Target sequence (P09958 108-714 limits assumed): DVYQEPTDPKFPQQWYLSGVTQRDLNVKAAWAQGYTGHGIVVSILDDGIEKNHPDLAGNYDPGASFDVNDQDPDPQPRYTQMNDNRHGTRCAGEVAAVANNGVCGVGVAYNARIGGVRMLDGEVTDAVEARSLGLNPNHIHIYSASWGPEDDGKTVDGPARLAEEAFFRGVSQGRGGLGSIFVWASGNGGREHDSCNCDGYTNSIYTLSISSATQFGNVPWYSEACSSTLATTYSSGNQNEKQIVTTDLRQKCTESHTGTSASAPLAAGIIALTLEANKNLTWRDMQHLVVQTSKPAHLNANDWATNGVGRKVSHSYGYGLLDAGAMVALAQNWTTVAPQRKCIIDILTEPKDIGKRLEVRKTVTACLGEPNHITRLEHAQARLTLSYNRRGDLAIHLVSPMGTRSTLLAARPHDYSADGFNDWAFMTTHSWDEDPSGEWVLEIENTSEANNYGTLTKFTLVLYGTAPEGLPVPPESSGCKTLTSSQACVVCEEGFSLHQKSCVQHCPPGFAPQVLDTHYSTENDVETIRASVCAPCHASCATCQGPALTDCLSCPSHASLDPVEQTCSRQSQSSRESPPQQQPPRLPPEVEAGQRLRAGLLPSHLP
# FXIa inh 1536: inhibitors of human coagulation factor XIa | actives 0.14% (n = 220,000) | inhibition, % at 5 µM | purified FXIa, Boc-Glu-Ala-Arg-AMC fluorogenic substrate;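 active = inhibition of at least 40%; inactive = inhibition below 40%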;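 also: fluorescence of freed AMC excited at 355 nm; 0% = enzyme without compound and 100% = no enzyme blank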
# FXIIa inh: blocks human coagulation factor XIIa protease activity | P00748 | purified FXIIa, Boc-QGR-AMC fluorogenic substrate, 2 h | inhibition, % at 5 µM | actives 0.3% (n = 220,000) | AID 800; in the data active = inhibition above about 40%;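 also: 0% = enzyme with no compound and 100% = blank without enzyme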
# * hit, by the source's call; x = no result shown.
SMILES,KLK5 inh,Thrombin inh,Furin inh,FXIa inh 1536,FXIIa inh
O=C(NC(Cc1ccccc1)C(=O)O)OCc1ccccc1 (stereo not given),-3,-7,-23,-1,4
CC(NC(=O)C(c1ccccc1)c1ccccc1)C(=O)N1CCCCC1 (stereo not given),7,31,10,7,10
CCNC(=S)N1CCC(NC(=O)c2ccco2)CC1,-2,2,-10,-1,5
CSc1nc(-c2ccccc2)nn1C(=O)c1ccc(Cl)cc1,68*,84*,-4,20,17
Fc1ccccc1N1CCN(Cc2nc(-c3ccc(Cl)cc3Cl)no2)CC1,56*,25,-7,22,33
O=C(O)CSCC(=O)NCc1cccc(C(F)(F)F)c1,1,40*,-16,-5,0
CCc1ccc(NC(=O)CCn2cccc2)cc1,15,11,-12,41*,14
Cc1cc(=O)[nH]c2c1c(C)nn2C1CCCC1,54*,3,-21,-1,-1
Cc1ccccc1C(=O)NNC(=O)c1ccoc1C,63*,16,-22,2,0
COC(=O)c1cccc(NC(=O)Nc2ccc(Cl)cc2)c1,12,-6,-25,2,1
Cc1cc(Cl)ccc1NNC(=O)c1cccs1,-3,3,-12,4,5
O=C(CNC(=O)c1ccccc1)NCC(=O)OCC(=O)c1ccc(F)cc1,80*,16,-7,20,31
COc1ccc(-c2cc([C@H]3[C@@H]4C=CCC[C@@]4(C)C(=O)N3Cc3ccccc3)ccc2F)cc1,42*,11,4,20,14
CCOc1cc(NC(=S)NCCCN2CCOCC2)c(OCC)cc1NC(=O)C1CCCCC1,-3,-10,-17,-6,7
CO/N=C/c1ccc(Sc2ccccc2)c([N+](=O)[O-])c1,-11,6,-17,7,16
CO/N=C/c1ccc(Sc2ccccc2N)c([N+](=O)[O-])c1,-3,-6,-4,-2,44*
Oc1ccc(Cl)cc1/C=C/c1ccc2cccc(O)c2n1,34,49*,10,33,39
Cc1ccc(N=Cc2c(O)n(-c3ccc4c(c3)OCO4)c(=O)c3ccccc23)cc1,2,1,-14,-3,43*
O=C(O)Cc1ccccc1C(=O)O,-24,44*,-21,-14,-4
CC(C)c1ccc(-c2c(C#N)c(N)nc(SCC(=O)N3CCCCCC3)c2C#N)cc1,-2,41*,-12,-6,5
Clc1cccc(-c2nn3c(Cn4cnc5ccccc54)nnc3s2)c1,-1,1,34*,0,9
CN1CCN(C2=CC3=CC(=C(C#N)C#N)CCC3CC2)CC1 (stereo not given),4,5,0,0,11
CN(C)c1ccc(C(=O)Nc2ccc(S(=O)(=O)NC3=NCCCCC3)cc2)cc1,x,x,4,x,x
COCCCNC(=O)Cc1coc2ccc3ccccc3c12,-9,1,-19,3,8
O=C(NNc1cccc(Cl)c1)c1cccnc1Cl,-15,-2,-24,7,13
SMILES,KLK5 inh,Thrombin inh,Furin inh,FXIa inh 1536,FXIIa inh
Cc1ccc(NC(=O)CSc2nc(O)c(Cc3ccccc3)c(=O)n2-c2ccccc2)cc1,-9,-2,-21,5,0
CC(c1ccc(F)cc1)n1c(-c2cccs2)n[nH]c1=S (stereo not given),71*,33,3,35,x
Cc1ccc(S(=O)(=O)N(C)C)cc1NC(=O)CCc1ccccc1,2,0,-17,5,8
N#C/C(=C\c1cccnc1)c1nc2ccccc2[nH]1,39,11,-4,63*,32
COc1cc([N+](=O)[O-])cc(/C=N/NC(=O)CC#N)c1O,-3,3,-8,4,10
COc1ccc(S(=O)(=O)Nc2cc(C(C)C)c(O)cc2C)cc1,-12,-6,30*,-2,5
COc1cccc(NC(=O)CN2CCN(S(=O)(=O)c3ccc(C(C)C)cc3)CC2)c1,-9,0,-10,7,14
O=C(Cn1c(/C=C/c2ccccc2)nc2ccccc21)Nc1ccc(F)cc1,16,10,-13,21,40*
COc1ccc(CN2C(=O)c3ccccc3C2C(=O)NCCc2ccccc2)c(OC)c1 (stereo not given),-2,-17,-9,-6,4
Nn1c(SCC(=O)N2CCN(S(=O)(=O)c3ccccc3)CC2)nnc1-c1cccs1,-4,-4,-1,-3,12
CC(=O)Cc1nsc(NC(=O)c2ccc(-c3cccc(C(F)(F)F)c3)o2)n1,2,3,-17,3,12
Cc1ccc(C)c(S(=O)(=O)ON2C(=O)c3ccccc3C2=O)c1,9,48*,-11,62*,77*
c1cnc(Sc2ccc3nnnn3n2)nc1,-14,-1,-23,-4,1
Cc1oc(CN2CCOCC2)cc1C(=O)O,-5,-4,-25,-3,3
O=C(NNC(=O)c1cccnc1)Nc1ccc([N+](=O)[O-])cc1,42*,34,-10,9,24
Cc1ccnc(NC(=O)CCCOc2ccc(Cl)cc2C)c1,41*,6,-11,35,27
CC1CN(c2nnnn2-c2ccccc2)CC(C)O1 (stereo not given),67*,24,-17,-3,17
CC(NC(=S)NCCCN1CCOCC1)C12CC3CC(CC(C3)C1)C2 (stereo not given),8,-9,-22,5,8
O=C(NNC(=O)c1ccncc1)Nc1ccc([N+](=O)[O-])cc1,1,0,-14,0,8
N#C/C(=C\c1cccc(O)c1)C(=O)Nc1ccc2c(c1)OCCO2,-2,-1,-14,2,5
O=C(CCn1ccc2ccccc21)NC1CCCc2ccccc21 (stereo not given),-17,-3,-16,-3,7
CCCOC(=O)c1ccc(Oc2cn[nH]c2-c2ccc(OCC(=O)NN)cc2O)cc1,41*,13,6,43*,30
CCCCCc1ccc(OCCCC[n+]2ccc(C)cc2)c(CCCCC)c1,40*,9,-6,3,11
O=C(Oc1cc2oc(=O)c3c(c2cc1Cl)CCCC3)c1ccco1,-10,-1,-14,-3,7
CCCCOC(=O)c1ccc(NC(=O)C(=O)NCc2ccco2)cc1,-2,-10,-10,-2,99*
Cc1cc(/C(O)=C2\C(=O)C(=O)N(CCN(C)C)C2c2ccncc2)ccc1OCc1ccccc1 (stereo not given),71*,21,-5,11,24
COc1ccccc1NS(=O)(=O)c1cc(NC(=O)c2ccncc2)ccc1N1CCCC1,0,x,-34,3,6
Cc1noc(C)c1CSc1nc2ccccc2c(=O)n1-c1ccccc1,-4,3,-25,5,19
N#CCCC1CCCC=C1N(Cc1ccccc1)C(=O)C(Cl)Cl (stereo not given),34,1,-5,57*,27

# Assay outcomes from PubChem.
